High-throughput results (PubChem)
hERG protect – hERG rescue from dofetilide block, primary screen, cell-based, CHO-hERG, FluxOR thallium flux, dofetilide IC70. Voltage-gated inwardly rectifying potassium channel KCNH2 (Homo sapiens), Q12809. activation (rescue from dofetilide block), less the hit threshold, % at 10 µM. dofetilide IC70 present. 0.51% of 310,000 active. AID 1511, 2009;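 active = activation above the mean of controls blocked by dofetilide plus 5 SD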;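 note: thallium influx through hERG after potassium depolarization seen as dye fluorescence rise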
KCNK9 inh – KCNK9 potassium channel inhibitors, primary screen, HEK293 cells, thallium flux | FluxOR thallium flux fluorescence; active compounds read low | 1.2% of 310,000 active | Potassium channel subfamily K member 9 (Homo sapiens), Q9NPC2 | AID 488922, 2010 | B-score at 10 µM;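 active = ratio B-score over 3 SD below the library mean, with starting fluorescence within 5 SD of its mean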;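 note: negative B-score means less thallium flux so channel inhibition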
KCNQ1 pot – potentiators or activators of KCNQ1 channel, primary screen, cell-based, thallium flux, high-throughput. Potassium voltage-gated channel subfamily KQT member 1 (Homo sapiens), P51787. CHO-K1 KCNQ1, thallium flux FluxOR fluorescence; active compounds read high. B-score at 10 µM. 0.35% of 310,000 active. AID 2648, 2010;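 active = fluorescence ratio B-score, a plate-corrected score, at least three library SD, with initial intensity B-score within 5 SD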
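Test system: CHO-K1 cells stably expressing KCNQ1 / Medium: assay buffer / Also added: depolarizing K+/Tl+ stimulus, K2SO4 and Tl2SO4 each 12.5 mM in 5x stock / Incubation: 90 min dye loading and 20 min compound exposure, both at room temperature / Signal: thallium influx via FluxOR fluorescence, kinetic imaging / Evaluation: B score of baseline-normalized fluorescence ratio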
KCNQ1 inh – inhibitors of human KCNQ1 channel, primary screen, cell-based, thallium flux, high-throughput; CHO-K1 KCNQ1, FluxOR thallium flux fluorescence; active compounds read high; 1.3% of 310,000 active; B-score at 10 µM;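 active = compounds whose thallium flux B-score, printed positive for inhibition, exceeds three library SD while starting fluorescence stays within three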;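 note: channel opened by potassium depolarization with thallium stimulus after 20 min compound exposure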
KCNK3 block – human KCNK3 channel inhibitors, primary screen, CHO cells, FluxOR thallium flux, B-score. Potassium channel subfamily K member 3 (Homo sapiens), O14649. FluxOR fluorescence; active compounds read low. B-score at 10 µM. 0.84% of 340,000 active. AID 602410, 2012;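 active = B-score under library mean minus 4 SD, starting fluorescence ratio at most library mean plus 5 SD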;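 note: more negative B-score means stronger inhibition of thallium flux through KCNK3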
Target sequence (O14649 whole entry, looked up): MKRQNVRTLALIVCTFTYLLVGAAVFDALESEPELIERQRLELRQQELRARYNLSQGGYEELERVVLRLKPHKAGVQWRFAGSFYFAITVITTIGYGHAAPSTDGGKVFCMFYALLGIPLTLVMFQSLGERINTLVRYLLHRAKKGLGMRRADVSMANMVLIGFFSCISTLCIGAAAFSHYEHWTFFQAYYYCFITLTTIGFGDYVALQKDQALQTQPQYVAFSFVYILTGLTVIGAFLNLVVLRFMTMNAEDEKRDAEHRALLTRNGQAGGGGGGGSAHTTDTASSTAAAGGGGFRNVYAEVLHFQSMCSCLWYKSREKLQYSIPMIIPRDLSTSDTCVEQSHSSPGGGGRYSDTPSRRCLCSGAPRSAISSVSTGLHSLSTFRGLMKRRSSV
KCNQ1 block val – KCNQ1 potassium channel inhibitors, confirmation, cell-based, Tl flux, duplicate. shares compounds with KCNQ1 inh. KCNQ1 cell line, FluxOR thallium flux fluorescence. inhibition, % at 10 µM. 93% of 1,600 active;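 active = primary screen active, with duplicate mean exceeding buffer control mean plus 3 SD of buffer wells, cut at about 28% in these data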
CHO Tl flux – thallium flux effects in parental CHO cells, counter-screen for KCNQ1 inhibitor project, cell-based, Tl flux. fluorescence ratio (Tl flux) at 10 µM. shares compounds with KCNQ1 inh. parental CHO-K1, FluxOR thallium flux fluorescence ratio; active compounds read low; zero means no signal rise above baseline. 21% of 1,600 active. AID 588366, 2011;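 active = mean of duplicate thallium-flux fluorescence ratios in parental host cells more than 5 SD below the buffer control mean, cut at about 0.38 in these data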;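 note: ratio is peak minus minimum fluorescence divided by baseline fluorescence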
KCNQ1 ephys val – KCNQ1 channel inhibitors, confirmation, orthogonal assay, cell-based, automated electrophysiology; shares compounds with KCNQ1 inh; KCNQ1-CHO cells, automated patch clamp current; calls only at 10 µM; 20% of 490 active; AID 624120, 2012;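 active = KCNQ1 current drop exceeding 3 SD of negative control wells, seen in both duplicate runs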;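 note: steady state current during a 2 s step from -80 to +40 mV; negative values mean current inhibition and positive values mean potentiation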
KCNQ2 inh – KCNQ2 channel inhibition, selectivity assay for KCNQ1 inhibitor project, cell-based. shares compounds with KCNQ1 inh. KCNQ2 cells, FluxOR thallium flux fluorescence. inhibition, % at 10 µM. 71% of 1,600 active;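 active = mean percent inhibition of the KCNQ2 thallium signal more than 5 SD above the buffer-only control wells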;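 note: KCNQ2 expressed in CHO cells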
KCNQ1-KCNE1 inh – KCNQ1/KCNE1 channel inhibition, selectivity assay for KCNQ1 inhibitor project, CHO-K1 cells, thallium flux, FluxOR; shares compounds with KCNQ1 inh; FluxOR thallium flux fluorescence; inhibition, % at 10 µM; 77% of 1,600 active;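 active = mean percent inhibition of duplicate wells above the buffer-only control mean plus 3 SD of those controls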
Numbers stand for hits. Sampled rows, rich in hits. Any-hit rate of the full collection: about 3.1%.

`CCCCNc1c2c3c(cccc3n(C)c1=O)C(=O)c1ccccc1-2` gave hERG protect inactive, KCNK9 inh inactive, KCNQ1 pot inactive, KCNQ1 inh 29, KCNK3 block inactive, KCNQ1 block val active, CHO Tl flux 0.013, KCNQ2 inh inactive and KCNQ1-KCNE1 inh inactive.
Screening CCOCCn1c(=NC(=O)CSCC(=O)Nc2cc(C)on2)sc2cc(OC)ccc21 returned hERG protect inactive, KCNK9 inh inactive, KCNQ1 pot inactive, KCNQ1 inh inactive and KCNK3 block inactive.
`CCNc1c2c3c(cccc3n(C)c1=O)C(=O)c1ccccc1-2` gave hERG protect inactive, KCNK9 inh inactive, KCNQ1 pot inactive and KCNQ1 inh inactive.
COc1ccc2nc(C)cc(NCc3ccc(F)cc3)c2c1 was read as hERG protect inactive, KCNK9 inh -6.9, KCNQ1 pot inactive, KCNQ1 inh 7, KCNK3 block inactive, KCNQ1 block val 88, CHO Tl flux inactive, KCNQ1 ephys val inactive, KCNQ2 inh inactive and KCNQ1-KCNE1 inh 124%.
CC1CN(c2ncnc3c2c(-c2ccccc2)cn3-c2ccc(F)cc2)CC(C)O1 (stereo not given) was read as hERG protect inactive, KCNK9 inh inactive, KCNQ1 pot inactive, KCNQ1 inh 9, KCNK3 block inactive, KCNQ1 block val 138, CHO Tl flux inactive, KCNQ1 ephys val inactive, KCNQ2 inh 135% and KCNQ1-KCNE1 inh 138%.
Screening COc1cccc(NC(=O)Nc2ccc(C)c(Cl)c2)c1 returned hERG protect inactive, KCNK9 inh inactive, KCNQ1 pot inactive, KCNQ1 inh 6, KCNK3 block inactive, KCNQ1 block val 76, CHO Tl flux inactive, KCNQ2 inh inactive and KCNQ1-KCNE1 inh inactive.
Cc1cccc(C)c1OCC(O)CNC(C)c1ccccc1 (stereo not given) was read as hERG protect inactive, KCNK9 inh inactive, KCNQ1 pot inactive, KCNQ1 inh inactive and KCNK3 block inactive.
Screening CC(C)N1CCN(Cc2ccoc2)CC1CCO (stereo not given) returned hERG protect inactive, KCNK9 inh inactive, KCNQ1 pot inactive, KCNQ1 inh inactive and KCNK3 block inactive.
`COc1cccc(COc2ccc3ccc(=O)oc3c2)c1` gave hERG protect inactive, KCNK9 inh inactive, KCNQ1 pot inactive, KCNQ1 inh inactive and KCNK3 block inactive.
Cc1ccc(Cn2c(=N)n(CC(O)COc3ccccc3)c3ccccc32)cc1 (stereo not given) was read as hERG protect inactive, KCNK9 inh -7.6, KCNQ1 pot inactive, KCNQ1 inh 6, KCNK3 block inactive, KCNQ1 block val 130, CHO Tl flux inactive, KCNQ1 ephys val inactive, KCNQ2 inh 68% and KCNQ1-KCNE1 inh inactive.
c1ccc(CC2CCN(c3ncnc4sccc34)CC2)cc1 was read as hERG protect inactive, KCNK9 inh inactive, KCNQ1 pot inactive, KCNQ1 inh 8, KCNK3 block inactive, KCNQ1 block val 136, CHO Tl flux 0.33, KCNQ2 inh 89% and KCNQ1-KCNE1 inh 176%.
